Data: ChEMBL document CHEMBL3734698, “1H-Pyrazolo[3,4-g]hexahydro-isoquinolines as potent GR antagonists with reduced hERG inhibition and an improved pharmacokinetic profile” (Bioorg Med Chem Lett, 2015)
Activity calls are given as the source filed them. No cut-off for these calls is given here.

How the values were obtained:
[1] = target: T1, Glucocorticoid receptor (Homo sapiens, UniProt P04150); experiment: Antagonist activity at glucocorticoid receptor in human HepG2 cells assessed as inhibition of glucocorticoid-induced TAT activity after 24 hrs; assay type: cell-based
T1 sequence (P04150 whole entry): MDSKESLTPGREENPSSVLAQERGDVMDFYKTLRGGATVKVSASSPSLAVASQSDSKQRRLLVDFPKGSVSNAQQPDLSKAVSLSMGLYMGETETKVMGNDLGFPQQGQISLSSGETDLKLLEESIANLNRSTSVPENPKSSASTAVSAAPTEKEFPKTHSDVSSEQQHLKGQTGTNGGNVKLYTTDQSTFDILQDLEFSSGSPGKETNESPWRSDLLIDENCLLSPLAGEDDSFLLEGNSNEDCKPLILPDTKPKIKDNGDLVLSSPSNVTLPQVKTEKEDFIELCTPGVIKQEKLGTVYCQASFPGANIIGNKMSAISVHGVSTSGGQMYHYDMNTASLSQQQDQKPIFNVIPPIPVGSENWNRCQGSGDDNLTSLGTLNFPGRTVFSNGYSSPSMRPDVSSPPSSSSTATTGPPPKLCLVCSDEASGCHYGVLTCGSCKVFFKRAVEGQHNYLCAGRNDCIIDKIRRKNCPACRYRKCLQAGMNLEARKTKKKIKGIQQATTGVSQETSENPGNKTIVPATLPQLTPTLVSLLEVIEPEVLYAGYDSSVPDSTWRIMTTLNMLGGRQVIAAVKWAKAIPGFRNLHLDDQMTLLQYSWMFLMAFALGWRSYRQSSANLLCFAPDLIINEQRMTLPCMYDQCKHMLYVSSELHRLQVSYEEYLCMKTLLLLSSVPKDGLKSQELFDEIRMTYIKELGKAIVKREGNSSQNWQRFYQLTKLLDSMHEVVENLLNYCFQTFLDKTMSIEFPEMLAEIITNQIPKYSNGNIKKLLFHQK

[2] = target: T1, Glucocorticoid receptor; experiment: Binding affinity to human recombinant glucocorticoid receptor by fluorescence polarization assay
[3] = target: T2, hERG (KCNH2) (Homo sapiens, UniProt Q12809); experiment: Inhibition of human ERG at 10 uM by patch clamp technique
[4] = target: T2, hERG (KCNH2); experiment: Inhibition of human ERG at 1 uM by patch clamp technique
[5] = system: Rattus norvegicus; experiment: Reduction in olanzapine-induced weight gain in rat at 20 mg/kg, po bid administered for 21 days measured from day 4 of compound dosing; assay type: functional, organism-based
[6] = target: T3, Glucocorticoid receptor (Rattus norvegicus, UniProt P06536); experiment: Agonist activity at glucocorticoid receptor in rat primary hepatocytes assessed as inhibition of glucocorticoid-induced TAT activity; assay type: cell-based, Hepatocyte
T3 sequence (P06536 whole entry): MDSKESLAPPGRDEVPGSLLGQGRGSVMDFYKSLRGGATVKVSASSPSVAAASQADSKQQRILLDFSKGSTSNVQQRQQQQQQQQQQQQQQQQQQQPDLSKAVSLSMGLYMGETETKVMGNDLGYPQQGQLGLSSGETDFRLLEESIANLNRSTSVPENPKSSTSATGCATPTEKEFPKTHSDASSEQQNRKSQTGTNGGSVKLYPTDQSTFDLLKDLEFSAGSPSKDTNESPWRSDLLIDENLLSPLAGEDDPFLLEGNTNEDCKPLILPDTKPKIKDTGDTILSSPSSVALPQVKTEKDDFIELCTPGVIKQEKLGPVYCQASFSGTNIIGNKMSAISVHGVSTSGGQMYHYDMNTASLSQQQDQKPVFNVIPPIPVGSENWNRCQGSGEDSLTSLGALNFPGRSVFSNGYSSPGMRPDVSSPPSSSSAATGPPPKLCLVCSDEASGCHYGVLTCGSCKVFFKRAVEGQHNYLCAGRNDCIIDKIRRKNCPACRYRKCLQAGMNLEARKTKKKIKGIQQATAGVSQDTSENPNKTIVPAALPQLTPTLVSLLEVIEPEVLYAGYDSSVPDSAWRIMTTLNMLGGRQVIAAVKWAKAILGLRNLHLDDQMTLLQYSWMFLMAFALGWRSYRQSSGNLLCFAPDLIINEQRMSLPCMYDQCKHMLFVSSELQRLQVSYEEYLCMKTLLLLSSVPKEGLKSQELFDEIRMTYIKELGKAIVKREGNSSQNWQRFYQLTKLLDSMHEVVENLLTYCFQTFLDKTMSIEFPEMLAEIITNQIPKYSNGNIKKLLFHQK

[7] = target: Voltage-gated inwardly rectifying potassium channel KCNH2 (Homo sapiens, UniProt Q12809); experiment: Inhibition of human ERG by patch clamp technique
[8] = Agonist activity at glucocorticoid receptor in dog primary hepatocytes assessed as […] TAT activity; assay type: cell-based; conditions: Canis lupus familiaris, Hepatocyte
[9] = Cmax in rat at 5 mg/kg, po; assay type: ADME, organism-based; parameters: dose 5 mg/kg, route oral; conditions: in vivo
Method in brief: (§1)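 Rat pharmacokinetics: oral dosing at 5 mg/kg in 10% DMSO in 0.5% aqueous methyl cellulose. Intravenous dosing at 1 mg/kg in 10% DMSO, 45% PEG400 and 45% propylene glycol. Plasma Cmax was taken after the oral dose and clearance after the iv dose, and oral bioavailability was derived.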

[10] = Oral bioavailability in rat at 5 mg/kg; assay type: ADME, organism-based; conditions: in vivo; method in brief: as §1
[11] = target: T1, Glucocorticoid receptor; experiment: Antagonist activity at glucocorticoid receptor in human primary hepatocytes assessed as inhibition of glucocorticoid-induced TAT activity; assay type: cell-based, Hepatocyte
Method in brief: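 Primary human hepatocytes stimulated with dexamethasone to induce tyrosine amino transferase (TAT) activity. Compounds were tested for their ability to block this dexamethasone effect as a measure of GR antagonism. They were also run without dexamethasone to check for TAT induction, a measure of GR agonism. Read-out was TAT activity, reported as K_i.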

[12] = target: T4, Glucocorticoid receptor (Rattus norvegicus) (UniProt P06536); experiment: Antagonist activity at glucocorticoid receptor in rat primary hepatocytes assessed as inhibition of glucocorticoid-induced TAT activity relative to control; assay type: cell-based; conditions: Hepatocyte
T4 sequence (whole entry): T3 sequence (P06536 whole entry)
Method in brief: (§2)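 Glucocorticoid receptor antagonism was measured as blockade of dexamethasone-induced tyrosine amino transferase (TAT) activity. Cells were rat H4IIEC3 cells or primary hepatocytes from rat or cynomolgus monkey, as the line specifies.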

[13] = target: T4, Glucocorticoid receptor (Rattus norvegicus); experiment: Agonist activity at glucocorticoid receptor in rat primary hepatocytes assessed as inhibition of glucocorticoid-induced TAT activity relative to control; assay type: cell-based; conditions: Hepatocyte
[14] = system: Hepatocyte; experiment: Agonist activity at glucocorticoid receptor in dog primary hepatocytes assessed as […] TAT activity relative to control; assay type: cell-based; conditions: Canis lupus familiaris
[15] = target: T3, Glucocorticoid receptor; experiment: (§3) Antagonist activity at glucocorticoid receptor in rat primary hepatocytes assessed as inhibition of glucocorticoid-induced TAT activity; assay type: cell-based, Hepatocyte; method in brief: as §2
[16] = system: Rattus norvegicus; experiment: Reduction in cortisone-induced insulin level in rat at 30 mg/kg, po bid; assay type: functional, organism-based
Method in brief: (§4)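 Rats received cortisone 30 mg/kg sc once daily for six days. Test agent was given orally twice daily at 30 mg/kg. Glucose and insulin levels were compared with cortisone-only and no-cortisone controls, with mifepristone at the same oral regimen as positive control.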

[17] = Clearance in rat at 1 mg/kg, iv; assay type: ADME, organism-based; conditions: in vivo; method in brief: as §1
[18] = system: Hepatocyte; experiment: Antagonist activity at glucocorticoid receptor in cynomolgus monkey primary hepatocytes assessed as inhibition of glucocorticoid-induced TAT activity relative to control; assay type: cell-based; conditions: Macaca fascicularis; method in brief: as §2
[19] = system: Rattus norvegicus; experiment: Reduction in cortisone-induced glucose level in rat at 30 mg/kg, po bid; assay type: functional, organism-based; method in brief: as §4
[20] = Antagonist activity at glucocorticoid receptor in cynomolgus monkey primary hepatocytes assessed as inhibition of glucocorticoid-induced TAT activity; assay type: cell-based, Macaca fascicularis; conditions: hepatocyte; method in brief: as §2
[21] = target: T3, Glucocorticoid receptor; experiment: Antagonist activity at glucocorticoid receptor in rat H4IIEC3 cells assessed as glucocorticoid-induced TAT activity; assay type: cell-based; method in brief: as §2
[22] = target: T4, Glucocorticoid receptor (Rattus norvegicus); experiment: as §3; assay type: cell-based; conditions: Hepatocyte; method in brief: as §2

T2 sequence (Q12809 whole entry): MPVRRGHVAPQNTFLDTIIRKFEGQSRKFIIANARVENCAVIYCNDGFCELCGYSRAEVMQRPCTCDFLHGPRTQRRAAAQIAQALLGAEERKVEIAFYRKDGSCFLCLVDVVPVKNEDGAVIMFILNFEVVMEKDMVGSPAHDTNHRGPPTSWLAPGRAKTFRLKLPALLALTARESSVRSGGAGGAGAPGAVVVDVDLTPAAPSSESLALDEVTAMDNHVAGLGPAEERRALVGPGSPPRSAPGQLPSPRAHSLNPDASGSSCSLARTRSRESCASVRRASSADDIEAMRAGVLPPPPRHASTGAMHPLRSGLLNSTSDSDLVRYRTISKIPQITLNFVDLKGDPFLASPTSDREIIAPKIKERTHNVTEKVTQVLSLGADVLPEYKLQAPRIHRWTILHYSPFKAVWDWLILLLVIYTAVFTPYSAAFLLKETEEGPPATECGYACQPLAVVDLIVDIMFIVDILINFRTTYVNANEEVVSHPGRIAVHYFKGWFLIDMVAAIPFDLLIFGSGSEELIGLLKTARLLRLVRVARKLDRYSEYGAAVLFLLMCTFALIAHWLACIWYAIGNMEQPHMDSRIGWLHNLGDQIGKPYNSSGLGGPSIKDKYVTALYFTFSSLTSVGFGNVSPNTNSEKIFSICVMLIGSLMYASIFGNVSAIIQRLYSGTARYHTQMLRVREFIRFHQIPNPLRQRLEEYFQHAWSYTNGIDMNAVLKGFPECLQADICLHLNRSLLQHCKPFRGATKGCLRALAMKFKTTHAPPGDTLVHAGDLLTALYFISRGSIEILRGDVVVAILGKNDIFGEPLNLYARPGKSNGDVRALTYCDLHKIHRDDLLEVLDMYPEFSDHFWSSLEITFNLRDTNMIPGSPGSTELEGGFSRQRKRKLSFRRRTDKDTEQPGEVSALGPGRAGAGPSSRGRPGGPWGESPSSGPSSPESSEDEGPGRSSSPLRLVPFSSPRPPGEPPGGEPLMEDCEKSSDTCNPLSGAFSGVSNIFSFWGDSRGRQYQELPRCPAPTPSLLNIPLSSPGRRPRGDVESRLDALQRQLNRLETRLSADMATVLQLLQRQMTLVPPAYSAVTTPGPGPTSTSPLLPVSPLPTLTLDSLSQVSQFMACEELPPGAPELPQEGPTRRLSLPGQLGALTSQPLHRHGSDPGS
Chain of Voltage-gated inwardly rectifying potassium channel KCNH2 (Q12809 whole entry): as above

Compound | Ki [1] [nM] | Ki [2] [nM] | inhibition at 10 µM [3] [%] | inhibition at 1 µM [4] [%] | also measured
O=C(c1cnccn1)[C@]12Cc3cnn(-c4ccc(F)cc4)c3C=C1CCN(S(=O)(=O)c1ccc(C(F)(F)F)cc1)C2 | 98 | 0.21 |  |  | 
O=C(c1cccs1)[C@]12Cc3cnn(-c4ccc(F)cc4)c3C=C1CCN(S(=O)(=O)c1ccc(C(F)(F)F)cc1)C2 | 27 | 0.41 |  |  | 
CCOC[C@]12Cc3cnn(-c4ccc(F)cc4)c3C=C1CCN(S(=O)(=O)c1ccc(C(F)(F)F)cc1)C2 |  |  |  |  | Activity [5]: Active
O=C(c1ccccn1)[C@]12Cc3cnn(-c4ccc(F)cc4)c3C=C1CCN(S(=O)(=O)c1ccc(C(F)(F)F)cc1)C2 [DAZUCORILANT] |  | 0.16 |  |  | Activity [5]: Active; EC50 [6]: 280 nM; IC50 [7]: 5000 nM; EC50 [8]: 1600 nM; Cmax [9]: 375 ng/mL; bioavailability [10]: 31%; Ki [11]: 100 nM; Imax [12]: 62%; Emax [13]: 51%; Emax [14]: 110%; Ki [15]: 13 nM; Activity [16]: inactive; clearance [17]: 11 mL/min/kg; Imax [18]: 100%; Activity [19]: Active; Ki [20]: 765 nM
O=C(c1cncs1)[C@]12Cc3cnn(-c4ccc(F)cc4)c3C=C1CCN(S(=O)(=O)c1ccc(C(F)(F)F)cc1)C2 | 260 | 0.33 |  |  | 
O=C(c1cocn1)[C@]12Cc3cnn(-c4ccc(F)cc4)c3C=C1CCN(S(=O)(=O)c1ccc(C(F)(F)F)cc1)C2 | 63 | 0.16 |  |  | 
O=C(c1ncc[nH]1)[C@]12Cc3cnn(-c4ccc(F)cc4)c3C=C1CCN(S(=O)(=O)c1ccc(C(F)(F)F)cc1)C2 | 52 | 0.47 |  |  | 
O=C(c1cccnc1)[C@]12Cc3cnn(-c4ccc(F)cc4)c3C=C1CCN(S(=O)(=O)c1ccc(C(F)(F)F)cc1)C2 | 151 | 0.83 |  |  | 
O=C(c1cscn1)[C@]12Cc3cnn(-c4ccc(F)cc4)c3C=C1CCN(S(=O)(=O)c1ccc(C(F)(F)F)cc1)C2 | 22 | 0.14 |  |  | 
Cc1ccccc1S(=O)(=O)N1CCC2=Cc3c(cnn3-c3ccc(F)cc3)C[C@]2(C(=O)c2ccccn2)C1 | 18.5 | 0.21 | 45 | 26 | 
CC#C[C@]1(O)CC[C@H]2[C@@H]3CCC4=CC(=O)CCC4=C3[C@@H](c3ccc(N(C)C)cc3)C[C@@]21C |  |  |  |  | Activity [16]: Active; Activity [19]: Active
O=C(c1ccco1)[C@]12Cc3cnn(-c4ccc(F)cc4)c3C=C1CCN(S(=O)(=O)c1ccc(C(F)(F)F)cc1)C2 | 31 | 0.17 |  |  | 

Continued by falling Ki [1], values first:

Ki [1] [nM] | Ki [2] [nM] | Compound | inhibition at 10 µM [3] [%] | inhibition at 1 µM [4] [%] | also measured
18 | 0.23 | O=C(c1nccs1)[C@]12Cc3cnn(-c4ccc(F)cc4)c3C=C1CCN(S(=O)(=O)c1ccc(C(F)(F)F)cc1)C2 |  |  | 
16 | 0.13 | O=C(c1ccccn1)[C@]12Cc3cnn(-c4ccc(F)cc4)c3C=C1CCN(S(=O)(=O)c1ccc(F)cc1)C2 |  |  | 
15 | 0.14 | N#Cc1cccc(S(=O)(=O)N2CCC3=Cc4c(cnn4-c4ccc(F)cc4)C[C@]3(C(=O)c3ccccn3)C2)c1 | 42 | 27 | 
14 | 0.1 | O=C(c1ccccn1)[C@]12Cc3cnn(-c4ccc(F)cc4)c3C=C1CCN(S(=O)(=O)c1cccc(C(F)(F)F)c1)C2 |  |  | Cmax [9]: 155 ng/mL; clearance [17]: 40 mL/min/kg
14 | 0.64 | O=C(c1ccccn1)[C@]12Cc3cnn(-c4ccc(F)cc4)c3C=C1CCN(S(=O)(=O)c1ccc(Cl)c(Cl)c1)C2 | 16 | 7 | Ki [21]: 8.5 nM; IC50 [7]: > 10000 nM; Cmax [9]: 437 ng/mL; Efficacy [22]: 74%; Ki [15]: 150 nM; Activity [16]: Active; Activity [19]: Active
11.4 | 0.19 | COc1cccc(S(=O)(=O)N2CCC3=Cc4c(cnn4-c4ccc(F)cc4)C[C@]3(C(=O)c3ccccn3)C2)c1 | 36 | 24 | IC50 [7]: > 19000 nM
11 | 0.29 | O=C(c1ccccn1)[C@]12Cc3cnn(-c4ccc(F)cc4)c3C=C1CCN(S(=O)(=O)c1ccc(C(F)(F)F)c(F)c1)C2 | 17 | 8 | Cmax [9]: 322 ng/mL; clearance [17]: 28.7 mL/min/kg
11 | 0.25 | O=C(c1ccccn1)[C@]12Cc3cnn(-c4ccc(F)cc4)c3C=C1CCN(S(=O)(=O)c1cccc(Cl)c1)C2 | 35 | 14 | Cmax [9]: 112 ng/mL; clearance [17]: 70 mL/min/kg
9.7 | 0.73 | O=C(c1ccccn1)[C@]12Cc3cnn(-c4ccc(F)cc4)c3C=C1CCN(S(=O)(=O)c1ccc(F)c(C(F)(F)F)c1)C2 | 31 | 16 | Cmax [9]: 112 ng/mL; clearance [17]: 103 mL/min/kg
7.5 | 0.22 | O=C(c1ccccn1)[C@]12Cc3cnn(-c4ccc(F)cc4)c3C=C1CCN(S(=O)(=O)c1ccc(F)c(F)c1)C2 | 35 | 10 | Cmax [9]: 398 ng/mL; clearance [17]: 44 mL/min/kg
6.8 | 0.14 | Cc1cccc(S(=O)(=O)N2CCC3=Cc4c(cnn4-c4ccc(F)cc4)C[C@]3(C(=O)c3ccccn3)C2)c1 | 30 | 17 | 
4.5 | 0.22 | Cc1ccc(S(=O)(=O)N2CCC3=Cc4c(cnn4-c4ccc(F)cc4)C[C@]3(C(=O)c3ccccn3)C2)cc1 | 59 | 34 | 
